The text below walks through data of ChEMBL document CHEMBL1121598, “Acylthioxanthenes: agents which selectively reduce decerebrate rigidity in the cat” (1980).

Holding throughout (format): functional
The nature of assay [1]: Ratio of motor activity and activity A.
Another assay has as its system Mus musculus. The assay can be described thus: Reduction of locomotor activity count to 50% of the control in mouse after oral administration. The method in brief:
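Mouse locomotor activity by Dews method, modified: drug given orally, activity measured for 5 min starting 1 h later. Dose (μmol/kg po) reducing locomotor activity count to 50% of control determined.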

For assay [2], the system named is Felis catus. The assay is described as follows: Reduction of the integrated electromyographic response by 50% in cat after intravenous administration. The method in brief: (§1)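 Intercollicular decerebration of cats (midbrain sectioned between colliculi) under halothane, anesthesia then stopped; ≥1 h later, integrated EMG of quadriceps recorded in response to controlled stretches. Drug infused iv in saline in graded doses, stretch response repeated; dose (μmol/kg iv) reducing stretch response by 50% determined.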

Assay [3] has as its system Felis catus. The assay is described as follows: Reduction of the integrated electromyographic response by 50% in cat after peroral administration.
Assay [4] concerns Felis catus. The assay can be described thus: Dose of compound to reduce the integrated electromyographic response by 50% in cat after peroral administration; Range is 5.5-13.7.
The test system of assay [5] is Felis catus. The assay is described as follows: Dose of compound to reduce the integrated electromyographic response by 50% in cat after intravenous administration; value from second experiment. The method in brief: as §1
For assay [6], the system named is Felis catus. The assay can be described thus: Dose of compound to reduce the integrated electromyographic response by 50% in cat after peroral administration; Range is 5.1-12.5.

In the case of `CCC(=O)c1ccc2c(c1)/C(=C\CCN1CCOCC1)c1ccccc1S2`, the Ratio in assay [1] was determined as 463. The same compound registered a Locomotor activity in the assay with Mus musculus of 125 µM/kg. Further, the “Activity A” value with Felis catus [2] turned out to be 0.27 µM/kg.

Consider `CC(=O)c1ccc2c(c1)/C(=C\CCN(C)C)c1cc(Cl)ccc1S2` (stereo in doubt; 32) [listing 1 of 2 here], for which, in the assay on Mus musculus, the Locomotor activity came to 96 µM/kg. The “Activity A” value in the assay with Felis catus [2] was determined as 0.81 µM/kg.

On to `CCC(=O)c1ccc2c(c1)/C(=C\CCN1CCN(C)CC1)c1ccccc1S2`, for which the Ratio in assay [1] was determined as 43. This compound came in with a Locomotor activity in the assay on Mus musculus of 42 µM/kg. Moreover, the “Activity A” value in the assay with Felis catus [2] amounted to 0.67 µM/kg.

For `CC(=O)c1ccc2c(c1)/C(=C\CCN(C)C)c1cc(Cl)ccc1S2` (stereo in doubt; 32) [listing 2 of 2 here], the Ratio in assay [1] came to 119.

Consider `CC(=O)c1ccc2c(c1)N(CCCN(C)C)c1ccccc1S2` [ACEPROMAZINE], for which, in assay [1], the Ratio stood at 393. Besides, the “Activity B” value with Felis catus [3] is 1 µM/kg. Moreover, the Locomotor activity in the assay with Mus musculus was found to be 11 µM/kg. In addition, the “Activity A” value with Felis catus [2] is 0.03 µM/kg.

On to `CC(C)C(=O)c1ccc2c(c1)/C(=C\CCN(C)C)c1ccccc1S2`, for which, in assay [1], the Ratio came out at 218. This compound also came in with a Locomotor activity with Mus musculus of 89 µM/kg. For the same compound, in the assay with Felis catus [2], the “Activity A” value amounted to 0.4 µM/kg.

On to `CCC(=O)c1ccc2c(c1)/C(=C\CCN(C)C)c1ccccc1S2` (stereo in doubt; 36) [listing 1 of 2 here], for which, in the assay with Felis catus [3], the “Activity B” value was 1.8 µM/kg. Further, the Locomotor activity in the assay on Mus musculus was 120 µM/kg. Also, the “Activity A” value in the assay with Felis catus [2] came to 0.15 µM/kg.

As for `CC(/C=C1/c2ccccc2Sc2ccc(C(=O)C(C)C)cc21)CN(C)C` (configuration not stated), the Ratio in assay [1] is 216. Moreover, the Locomotor activity with Mus musculus came out at 145 µM/kg. Also, the “Activity A” value with Felis catus [2] was 0.67 µM/kg.

Take `CCC(=O)c1ccc2c(c1)/C(=C\C(C)CN(C)C)c1cc(Cl)ccc1S2` (configuration not stated): in assay [1], the Ratio came to 411. In addition, the “Activity B” value in the assay on Felis catus [3] was above 9.3 µM/kg. Moreover, the Locomotor activity in the assay with Mus musculus is 534 µM/kg. Further, the “Activity A” value in the assay on Felis catus [2] worked out at 1.3 µM/kg.

Consider `CC(=O)c1ccc2c(c1)C(CCCN(C)C)c1ccccc1S2` (configuration not stated), for which, in assay [1], the Ratio stood at 63. Further, the “Activity B” value in the assay with Felis catus [4] was found to be 5.5 µM/kg. Besides, the Locomotor activity with Mus musculus worked out at 57 µM/kg. In the assay with Felis catus [2], the “Activity A” value amounted to 0.9 µM/kg.

Take `CCC(=O)c1ccc2c(c1)C(O)(CC1CCN(C)CC1)c1ccccc1S2` (configuration not stated): the Ratio in assay [1] was above 25. For the same compound, the Locomotor activity in the assay with Mus musculus was above 485 µM/kg. Moreover, in the assay with Felis catus [2], the “Activity A” value was found to be 19.39 µM/kg.

Turning to `CCC(=O)c1ccc2c(c1)C(CCCN(C)C)c1cc(Cl)ccc1S2` (configuration not stated), the Ratio in assay [1] amounted to 56. The compound further displayed a Locomotor activity with Mus musculus of 343 µM/kg. Also, the “Activity A” value in the assay with Felis catus [2] came to 6.17 µM/kg.

As to `CC(=O)c1ccc2c(c1)/C(=C\C(C)CN(C)C)c1ccccc1S2` (configuration not stated), the Ratio in assay [1] came to 72. In addition, the Locomotor activity with Mus musculus turned out to be 94 µM/kg. Further, in the assay on Felis catus [2], the “Activity A” value amounted to 1.31 µM/kg.

For `CC(=O)c1ccc2c(c1)C(O)(CC(C)CN(C)C)c1ccccc1S2` (configuration not stated), the “Activity A” value with Felis catus [5] was above 21.18 µM/kg; in the assay with Felis catus [2], 3.17 µM/kg.

For the compound `CCCC(=O)c1ccc2c(c1)/C(=C\C(C)CN(C)C)c1ccccc1S2` (configuration not stated), in assay [1], the Ratio came out at 160. For the same compound, the Locomotor activity in the assay with Mus musculus was determined as 195 µM/kg. In the assay on Felis catus [2], the “Activity A” value stood at 1.22 µM/kg.

For `CCCC(=O)c1ccc2c(c1)N(CC(C)CN(C)C)c1ccccc1S2` (configuration not stated), in assay [1], the Ratio was 209. Besides, the “Activity B” value in the assay on Felis catus [3] worked out at 1.2 µM/kg. The Locomotor activity with Mus musculus was 136 µM/kg. Further, the “Activity A” value in the assay with Felis catus [2] was 0.65 µM/kg.

For `CC(=O)c1ccc2c(c1)N(CC(C)CN(C)C)c1cc(Cl)ccc1S2` (configuration not stated), the Ratio in assay [1] came out at 506. In the assay with Felis catus [3], the “Activity B” value is 1 µM/kg. Besides, in the assay on Mus musculus, the Locomotor activity was 161 µM/kg. In addition, the “Activity A” value in the assay with Felis catus [2] was determined as 0.32 µM/kg.

As for `CN(C)CC/C=C1/c2ccccc2Sc2ccc(Cl)cc21` [CHLORPROTHIXENE], in assay [1], the Ratio was determined as 28. Moreover, the “Activity B” value in the assay on Felis catus [3] worked out at 2.1 µM/kg. The same compound registered a Locomotor activity in the assay on Mus musculus of 11 µM/kg. In addition, the “Activity A” value in the assay on Felis catus [2] turned out to be 0.39 µM/kg.

`CCCCC(=O)c1ccc2c(c1)/C(=C\C(C)CN(C)C)c1ccccc1S2` (configuration not stated): the Ratio in assay [1] worked out at 40. Besides, in the assay on Mus musculus, the Locomotor activity was 132 µM/kg. Moreover, in the assay on Felis catus [2], the “Activity A” value came to 3.29 µM/kg.

Consider `CCCC(=O)c1ccc2c(c1)/C(=C\CCN(C)C)c1ccccc1S2`, for which, in assay [1], the Ratio is 334. The “Activity B” value in the assay with Felis catus [6] worked out at 5.1 µM/kg. Further, in the assay with Mus musculus, the Locomotor activity is above 501 µM/kg. Besides, in the assay with Felis catus [2], the “Activity A” value amounted to 1.5 µM/kg.

`CCC(=O)c1ccc2c(c1)/C(=C\CCN(C)C)c1ccccc1S2` (stereo in doubt; 35) [listing 1 of 2 here]: the “Activity B” value in the assay on Felis catus [3] worked out at 1.9 µM/kg. This compound also came in with a Locomotor activity in the assay with Mus musculus of 339 µM/kg. For the same compound, the “Activity A” value in the assay with Felis catus [2] was 0.45 µM/kg.

Take `CC(=O)c1ccc2c(c1)C(CC(C)CN(C)C)c1ccccc1S2` (configuration not stated): in assay [1], the Ratio is 181. Moreover, the “Activity B” value with Felis catus [3] was above 13 µM/kg. In the assay with Mus musculus, this compound gave a Locomotor activity of 377 µM/kg. Further, in the assay with Felis catus [2], the “Activity A” value turned out to be 2.08 µM/kg.

Take `CCC(=O)c1ccc2c(c1)/C(=C\C(C)CN1CCOCC1)c1ccccc1S2` (configuration not stated): the Ratio in assay [1] is above 101. This compound also registered a Locomotor activity in the assay with Mus musculus above 659 µM/kg. The “Activity A” value in the assay on Felis catus [2] turned out to be 6.5 µM/kg.

In the case of `CCC(=O)c1ccc2c(c1)/C(=C\CCN(C)C)c1cc(Cl)ccc1S2`, in assay [1], the Ratio came out at 644. Further, in the assay with Felis catus [3], the “Activity B” value is above 9.6 µM/kg. Also, in the assay on Mus musculus, the Locomotor activity turned out to be 695 µM/kg. Besides, the “Activity A” value with Felis catus [2] is 1.08 µM/kg.

On to `CC(=O)c1ccc2c(c1)/C(=C\CCN(C)C)c1cc(Cl)ccc1S2` (stereo in doubt; 33) [listing 1 of 2 here], for which, in the assay on Felis catus [3], the “Activity B” value was above 5.4 µM/kg. In the assay with Mus musculus, this compound displayed a Locomotor activity of 89 µM/kg. The “Activity A” value with Felis catus [2] was 0.53 µM/kg.

As to `CN(C)CC/C=C1/c2ccccc2C=Cc2ccc(Cl)cc21`, the Ratio in assay [1] stood at 26. Besides, in the assay on Felis catus [3], the “Activity B” value is above 6.1 µM/kg. The compound further showed a Locomotor activity in the assay with Mus musculus of 103 µM/kg. Moreover, the “Activity A” value in the assay with Felis catus [2] was 4.01 µM/kg.

`CCC(=O)c1ccc2c(c1)/C(=C\C(CC)CN(C)C)c1ccccc1S2` (configuration not stated): the Ratio in assay [1] was 68. In addition, in the assay with Mus musculus, the Locomotor activity worked out at 280 µM/kg. The “Activity A” value in the assay with Felis catus [2] amounted to 4.14 µM/kg.

For `CCC(=O)c1ccc2c(c1)/C(=C\C(C)CN(C)C)c1ccccc1S2` (configuration not stated), in assay [1], the Ratio was determined as 501. The “Activity B” value with Felis catus [3] is above 5.2 µM/kg. In the assay on Mus musculus, the Locomotor activity worked out at 261 µM/kg. Also, the “Activity A” value with Felis catus [2] stood at 0.52 µM/kg.

Turning to `CC(=O)c1ccc2c(c1)/C(=C\CCN(C)C)c1ccccc1S2`, the Ratio in assay [1] was 60. In addition, the “Activity B” value in the assay with Felis catus [3] was below 5.4 µM/kg. Moreover, the Locomotor activity in the assay with Mus musculus is 33 µM/kg. Further, the “Activity A” value with Felis catus [2] was determined as 0.54 µM/kg.

As to `CCC(=O)c1ccc2c(c1)C(=C1CCN(C)CC1)c1ccccc1S2`, in assay [1], the Ratio was determined as 141. Also, the Locomotor activity in the assay on Mus musculus came out at 96 µM/kg. For the same compound, the “Activity A” value with Felis catus [2] is 0.68 µM/kg.

Regarding `CC(=O)c1ccc2c(c1)/C(=C\CCN(C)C)c1cc(Cl)ccc1S2` (stereo in doubt; 33) [listing 2 of 2 here], in assay [1], the Ratio worked out at 168.

Take `CCCCC(=O)c1ccc2c(c1)/C(=C\CCN(C)C)c1ccccc1S2`: the “Activity A” value with Felis catus [2] came out at 1.35 µM/kg.

Regarding `CCC(=O)c1ccc2c(c1)/C(=C\CCN(C)C)c1ccccc1S2` (stereo in doubt; 36) [listing 2 of 2 here], the Ratio in assay [1] came to 800.

For `CN(C)CCCN1c2ccccc2Sc2ccc(Cl)cc21` [CHLORPROMAZINE], in the assay with Felis catus [3], the “Activity B” value came to 2 µM/kg. This compound also gave a Locomotor activity with Mus musculus of 39 µM/kg. The “Activity A” value with Felis catus [2] was determined as 0.25 µM/kg.

Consider `CC(=O)c1ccc2c(c1)/C(=C\C(C)CN(C)C)c1cc(Cl)ccc1S2` (configuration not stated), for which the Ratio in assay [1] turned out to be 161. Further, the Locomotor activity with Mus musculus turned out to be 192 µM/kg. The “Activity A” value in the assay with Felis catus [2] was 1.19 µM/kg.

As to `CC(CN1c2ccccc2Sc2ccc(S(=O)(=O)N(C)C)cc21)N(C)C` (configuration not stated) [FONAZINE], the Ratio in assay [1] amounted to 184. Also, the “Activity B” value with Felis catus [3] is 8.1 µM/kg. In the assay on Mus musculus, the Locomotor activity worked out at 860 µM/kg. Besides, the “Activity A” value in the assay with Felis catus [2] came out at 4.67 µM/kg.

In the case of `CCC(=O)c1ccc2c(c1)/C(=C\CCN(C)C)c1ccccc1S2` (stereo in doubt; 35) [listing 2 of 2 here], in assay [1], the Ratio stood at 753.
